Measurements reported in ChEMBL document CHEMBL3739336, “Identification of dual PPARα/γ agonists and their effects on lipid metabolism” (Bioorg Med Chem, 2015).
Active and inactive are the calls of the source. The calls are words filed in the database; no cut-off is given here.

Experiments:
[1] = target: Peroxisome proliferator-activated receptor (Homo sapiens) (UniProt P37231+Q07869+Q03181); test: Agonist activity at PPAR in human THP1 cells assessed as induction of ABCG1 expression at 20 uM after 24 hrs by Western blot analysis relative to control; type: cell-based; details: THP-1
Peroxisome proliferator-activated receptor (Homo sapiens), sequence (P37231 whole entry, looked up, one chain of several): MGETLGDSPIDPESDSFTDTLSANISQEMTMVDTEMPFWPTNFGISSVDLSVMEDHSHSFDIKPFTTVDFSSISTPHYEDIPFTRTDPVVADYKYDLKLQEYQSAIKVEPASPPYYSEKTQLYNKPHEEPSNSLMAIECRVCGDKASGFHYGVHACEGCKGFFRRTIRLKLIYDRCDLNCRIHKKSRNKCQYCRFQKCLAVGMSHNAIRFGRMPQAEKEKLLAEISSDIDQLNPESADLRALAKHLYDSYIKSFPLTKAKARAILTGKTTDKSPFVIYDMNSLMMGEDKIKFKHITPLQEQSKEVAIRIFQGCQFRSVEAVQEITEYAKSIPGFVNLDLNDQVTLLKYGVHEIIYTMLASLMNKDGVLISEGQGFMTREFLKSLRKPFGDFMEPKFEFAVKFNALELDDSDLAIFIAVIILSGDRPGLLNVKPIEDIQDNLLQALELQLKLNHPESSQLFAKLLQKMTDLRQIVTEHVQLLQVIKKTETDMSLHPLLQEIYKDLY
Peroxisome proliferator-activated receptor (Homo sapiens), sequence (Q03181 whole entry, looked up, one chain of several): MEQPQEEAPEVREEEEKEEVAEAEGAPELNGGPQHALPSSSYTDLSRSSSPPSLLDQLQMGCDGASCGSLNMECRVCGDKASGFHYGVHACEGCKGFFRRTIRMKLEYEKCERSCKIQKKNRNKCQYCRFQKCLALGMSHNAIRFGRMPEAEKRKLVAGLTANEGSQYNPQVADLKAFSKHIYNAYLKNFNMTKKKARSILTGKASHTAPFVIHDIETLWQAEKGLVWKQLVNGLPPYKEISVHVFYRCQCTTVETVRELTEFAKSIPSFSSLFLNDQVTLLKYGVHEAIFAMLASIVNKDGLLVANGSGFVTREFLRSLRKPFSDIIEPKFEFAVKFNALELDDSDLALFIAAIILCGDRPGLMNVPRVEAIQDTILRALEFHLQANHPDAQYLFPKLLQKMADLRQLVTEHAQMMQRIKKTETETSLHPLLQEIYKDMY

in vitro = details: human, HEK293 cells
[2] = target: T1, Peroxisome proliferator-activated receptor alpha (Homo sapiens) (UniProt Q07869); test: Agonist activity at PPARalpha in human HuH7 cells assessed as increase of fatty acid oxidation by measuring CO2 production using […] at 20 uM after 18 hrs by scintillation counting; type: cell-based; details: Huh-7
T1 sequence (whole entry): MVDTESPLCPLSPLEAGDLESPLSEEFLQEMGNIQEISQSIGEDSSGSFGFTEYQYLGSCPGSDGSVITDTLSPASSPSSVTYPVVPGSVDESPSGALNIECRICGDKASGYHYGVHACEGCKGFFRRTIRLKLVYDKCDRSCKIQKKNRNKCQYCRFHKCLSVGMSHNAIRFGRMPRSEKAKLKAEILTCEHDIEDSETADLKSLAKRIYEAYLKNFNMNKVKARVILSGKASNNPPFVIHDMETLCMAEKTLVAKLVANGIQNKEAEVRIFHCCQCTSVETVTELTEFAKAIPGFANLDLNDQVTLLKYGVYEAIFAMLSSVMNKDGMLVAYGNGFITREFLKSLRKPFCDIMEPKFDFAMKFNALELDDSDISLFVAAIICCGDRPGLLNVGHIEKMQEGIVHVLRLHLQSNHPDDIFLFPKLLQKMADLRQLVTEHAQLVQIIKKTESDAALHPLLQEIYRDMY

[3] = target: T2, Peroxisome proliferator-activated receptor gamma (Mus musculus) (UniProt P37238); test: Agonist activity at PPARgamma in mouse 3T3-L1 cells assessed as increase of triacylglycerol accumulation at 20 uM after 18 hrs by ORO staining; type: cell-based
T2 sequence (whole entry): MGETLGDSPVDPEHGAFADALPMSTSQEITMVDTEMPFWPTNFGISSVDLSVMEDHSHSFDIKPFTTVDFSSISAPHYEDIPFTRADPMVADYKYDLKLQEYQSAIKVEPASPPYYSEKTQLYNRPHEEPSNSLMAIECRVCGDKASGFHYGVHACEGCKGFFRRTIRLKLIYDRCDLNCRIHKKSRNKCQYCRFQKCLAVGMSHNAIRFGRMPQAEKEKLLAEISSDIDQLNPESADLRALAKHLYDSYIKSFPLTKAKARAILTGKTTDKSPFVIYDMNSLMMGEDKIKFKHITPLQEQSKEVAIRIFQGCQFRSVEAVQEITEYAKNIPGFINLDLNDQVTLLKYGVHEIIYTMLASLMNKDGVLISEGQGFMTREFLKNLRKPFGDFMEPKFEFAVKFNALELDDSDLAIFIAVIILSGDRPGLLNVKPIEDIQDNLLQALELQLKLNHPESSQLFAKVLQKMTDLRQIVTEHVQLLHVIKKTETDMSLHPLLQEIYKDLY
Method in brief: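 Differentiated 3T3-L1 adipocytes on coverslips, treated for 18 h (overnight) with 20 μM or 25 μM. Cells fixed in 4% PFA, rinsed in 60% isopropanol, stained 10 min with Oil Red O (0.5% stock diluted 6/4 in water), then imaged by microscopy for neutral lipid.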

[4] = target: T1, Peroxisome proliferator-activated receptor alpha (Homo sapiens); test: Agonist activity at PPARalpha in human HuH7 cells assessed as increase of CPT1alpha expression at 20 uM by Western blotting relative to control; type: cell-based; details: Huh-7
Method in brief: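 HuH7 hepatoma cells (DMEM/F-12, 10% FCS) incubated overnight ± 20 μM. Whole-cell lysates run on 12% SDS-PAGE and immunoblotted for CPT1α with HRP secondary and ECL. Band intensity normalised to actin; mean ± SEM, n = 3.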

Row | fold change (FC) [1] | inhibition at 100 µM (in vitro) | Activity [1] | Activity [2] | SMILES | further results
1 | 3 | – | – | – | Cn1c(Cc2ccccc2)nn(CN2CCC(c3ccccc3)CC2)c1=S | –
2 | – | < 5% | – | – | CN(CCOc1ccc(CC2SC(=O)NC2=O)cc1)c1ccccn1 (stereo not given) [ROSIGLITAZONE] | –
3 | – | – | inactive | – | COc1ccc2c(=O)c(-c3ccccc3)coc2c1C | –
4 | – | < 5% | – | Active | Cc1cccc(Nc2cc(Cl)nc(SCC(=O)O)n2)c1C [PIRINIXIC ACID] | –
5 | 3 | – | – | Active | CCN(CC)c1ccc(NC(=O)c2ccccc2OCC(=O)N2CCc3ccccc32)cc1 | Activity [3]: 20%; fold change (FC) [4]: > 2
6 | – | – | inactive | – | CCOc1ccc2c(=O)c(-c3ccccc3)coc2c1C | –
